Data as given in ChEMBL document CHEMBL1158182, “Antifungal activity of chalcones: a mechanistic study using various yeast strains” (Eur J Med Chem, 2008).
Converted amounts (≈) assume the structure as drawn.

Assays:
Type in all cases: functional
Ogataea angusta [1] = test: Antifungal activity against Hansenula polymorpha R3 with rgh3 genotype by agar dilution method
Summary of the method: (§1)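 H. polymorpha strains were tested by agar dilution on rich YPD agar at 37 °C. Compound stocks in 96% EtOH were mixed into the medium to give […]. Cells were suspended in water, serially diluted to 10^9, 10^7, 10^5 and 10^3 cells/ml, and applied to the agar with a metal replicator. MIC was read from growth.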

Ogataea angusta [2] = test: Antifungal activity against Hansenula polymorpha D22 with arg1/arg1 ade1/ADE1 leu2/leu2 URA3/ura3 CYS1/cys1 genotype by agar dilution method; summary of the method: as §1
Ogataea angusta [3] = test: Antifungal activity against Hansenula polymorpha CRD2 with leu2 CDR2 genotype by agar dilution method; summary of the method: as §1
Ogataea angusta [4] = test: Antifungal activity against Hansenula polymorpha MC1 with met2 cys1 genotype by agar dilution method; summary of the method: as §1
Saccharomyces cerevisiae [5] = test: Antifungal activity against haploid Saccharomyces cerevisiae 2180 by agar dilution method
Summary of the method: (§2)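 S. cerevisiae and K. lactis strains were tested by agar dilution on rich YPD agar at 30 °C. Compound stocks in 96% EtOH were added to the medium to give […]. Cells were suspended in water, serially diluted to 10^9–10^3 cells/ml, and plated with a metal replicator. MIC was read from growth.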

Saccharomyces cerevisiae [6] = test: Antifungal activity against haploid Saccharomyces cerevisiae 1S by agar dilution method; summary of the method: as §2
Kluyveromyces lactis [7] = test: Antifungal activity against Kluyveromyces lactis 1-6A with MATalpha uraA lys arg genotype by agar dilution method; summary of the method: as §2
Kluyveromyces lactis [8] = test: Antifungal activity against Kluyveromyces lactis 2-18B with MATalpha metA1 ura3 leu2 genotype by agar dilution method; summary of the method: as §2
Ogataea angusta [9] = test: Antifungal activity against Hansenula polymorpha M4 with met4 genotype by agar dilution method; summary of the method: as §1
Ogataea angusta [10] = test: Antifungal activity against Hansenula polymorpha AU05 with ade3 ura3 genotype by agar dilution method; summary of the method: as §1
Ogataea angusta [11] = test: Antifungal activity against Hansenula polymorpha 2a with arg1 leu2 ura3 cys1 genotype by agar dilution method; summary of the method: as §1
Saccharomyces cerevisiae [12] = test: Antifungal activity against haploid Saccharomyces cerevisiae 1169 by agar dilution method; summary of the method: as §2
Saccharomyces cerevisiae [13] = test: Antifungal activity against haploid Saccharomyces cerevisiae YSH1170 by agar dilution method; summary of the method: as §2
Ogataea angusta [14] = test: Antifungal activity against Hansenula polymorpha CD3 with ade1 leu2 cds3 genotype by agar dilution method; summary of the method: as §1
Saccharomyces cerevisiae [15] = test: Antifungal activity against haploid Saccharomyces cerevisiae FY4 by agar dilution method; summary of the method: as §2
Kluyveromyces lactis [16] = test: Antifungal activity against Kluyveromyces lactis 2-19B with MATalpha ura lys arg genotype by agar dilution method; summary of the method: as §2
Ogataea angusta [17] = test: Antifungal activity against Hansenula polymorpha WT2 with ade1 met6 genotype by agar dilution method; summary of the method: as §1
Ogataea angusta [18] = test: Antifungal activity against Hansenula polymorpha WT1 with ade1 ura3 genotype by agar dilution method; summary of the method: as §1
Saccharomyces cerevisiae [19] = test: Antifungal activity against haploid Saccharomyces cerevisiae Sigma 1278b by agar dilution method; summary of the method: as §2
Ogataea angusta [20] = test: Antifungal activity against Hansenula polymorpha CD2 with ade1 leu2 cds2 genotype by agar dilution method; summary of the method: as §1
Saccharomyces cerevisiae [21] = test: Antifungal activity against diploid Saccharomyces cerevisiae 29a by agar dilution method; summary of the method: as §2
Ogataea angusta [22] = test: Antifungal activity against Hansenula polymorpha CD1 with ade1 leu2 cds1 genotype by agar dilution method; summary of the method: as §1
Saccharomyces cerevisiae [23] = test: Antifungal activity against haploid Saccharomyces cerevisiae YSH1171 by agar dilution method; summary of the method: as §2
Saccharomyces cerevisiae [24] = test: Antifungal activity against haploid Saccharomyces cerevisiae 10560-6B by agar dilution method; summary of the method: as §2
Ogataea angusta [25] = test: Antifungal activity against Hansenula polymorpha AS1 with arg1 gsh2delta genotype by agar dilution method; summary of the method: as §1
Ogataea angusta [26] = test: Antifungal activity against Hansenula polymorpha M2 with met2 genotype by agar dilution method; summary of the method: as §1
Ogataea angusta [27] = test: Antifungal activity against Hansenula polymorpha 2b with arg1 ade1 leu2 genotype by agar dilution method; summary of the method: as §1
Saccharomyces cerevisiae [28] = test: Antifungal activity against diploid Saccharomyces cerevisiae 1a by agar dilution method; summary of the method: as §2
Saccharomyces cerevisiae [29] = test: Antifungal activity against diploid Saccharomyces cerevisiae PV-2 by agar dilution method
Summary of the method: (§3)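 MICs by agar dilution on rich YPD medium. Compounds were added from 96% EtOH stocks to give final agar concentrations of 20 to 50 (units as printed in the source). Cells were suspended in water, serially diluted to 10^9, 10^7, 10^5 and 10^3 cells/ml, and spotted onto agar with a metal replicator. Incubation was at 37 °C for H. polymorpha and 30 °C for S. cerevisiae.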

Ogataea angusta [30] = test: Antifungal activity against Hansenula polymorpha CTA1 with leu2 cat1 genotype by agar dilution method; summary of the method: as §3
Saccharomyces cerevisiae [31] = test: Antifungal activity against diploid Saccharomyces cerevisiae PV-3 by agar dilution method; summary of the method: as §3
Saccharomyces cerevisiae [32] = test: Antifungal activity against haploid Saccharomyces cerevisiae D3C by agar dilution method; summary of the method: as §3
Ogataea angusta [33] = test: Antifungal activity against Hansenula polymorpha WA1 with ade1 leu2 gsh1 genotype by agar dilution method; summary of the method: as §3

For `O=C(/C=C/c1ccc([N+](=O)[O-])cc1)c1ccc(Cl)cc1`, the MIC (Ogataea angusta [1]) was over 40 µg/mL, the MIC (Ogataea angusta [2]) was over 40 µg/mL and the MIC (Ogataea angusta [3]) was over 40 µg/mL. For the same molecule, the MIC (Ogataea angusta [4]) was over 40 µg/mL, the MIC (Saccharomyces cerevisiae [5]) was over 40 µg/mL and the MIC (Saccharomyces cerevisiae [6]) was over 40 µg/mL. It also gave an MIC (Kluyveromyces lactis [7]) of over 40 µg/mL, an MIC (Kluyveromyces lactis [8]) of over 40 µg/mL and an MIC (Ogataea angusta [9]) of over 40 µg/mL. The MIC (Ogataea angusta [10]) was over 40 µg/mL, the MIC (Ogataea angusta [11]) was over 40 µg/mL and the MIC (Saccharomyces cerevisiae [12]) was over 40 µg/mL. For the same molecule, the MIC (Saccharomyces cerevisiae [13]) was over 40 µg/mL, the MIC (Ogataea angusta [14]) was over 40 µg/mL and the MIC (Saccharomyces cerevisiae [15]) was over 40 µg/mL. It also gave an MIC (Kluyveromyces lactis [16]) of over 40 µg/mL, an MIC (Ogataea angusta [17]) of over 40 µg/mL and an MIC (Ogataea angusta [18]) of over 40 µg/mL. For the same molecule, the MIC (Saccharomyces cerevisiae [19]) was over 40 µg/mL, the MIC (Ogataea angusta [20]) was over 40 µg/mL and the MIC (Saccharomyces cerevisiae [21]) was over 40 µg/mL. It also gave an MIC (Ogataea angusta [22]) of over 40 µg/mL, an MIC (Saccharomyces cerevisiae [23]) of over 40 µg/mL and an MIC (Saccharomyces cerevisiae [24]) of over 40 µg/mL. For the same molecule, the MIC (Ogataea angusta [25]) was over 40 µg/mL, the MIC (Ogataea angusta [26]) was over 40 µg/mL and the MIC (Ogataea angusta [27]) was over 40 µg/mL. For the same molecule, the MIC (Saccharomyces cerevisiae [28]) was over 40 µg/mL.
`CC(=O)Nc1ccc(/C=C/C(=O)c2ccc(Cl)cc2)cc1` was tested, and the MIC (Ogataea angusta [1]) was over 40 µg/mL, the MIC (Ogataea angusta [2]) was over 40 µg/mL and the MIC (Ogataea angusta [3]) was over 40 µg/mL. The MIC (Ogataea angusta [4]) was over 40 µg/mL, the MIC (Saccharomyces cerevisiae [5]) was over 40 µg/mL and the MIC (Saccharomyces cerevisiae [6]) was over 40 µg/mL. It also gave an MIC (Kluyveromyces lactis [7]) of over 40 µg/mL, an MIC (Kluyveromyces lactis [8]) of over 40 µg/mL and an MIC (Ogataea angusta [9]) of over 40 µg/mL. It also gave an MIC (Ogataea angusta [10]) of over 40 µg/mL, an MIC (Ogataea angusta [11]) of over 40 µg/mL and an MIC (Saccharomyces cerevisiae [12]) of over 40 µg/mL. It also gave an MIC (Saccharomyces cerevisiae [13]) of over 40 µg/mL, an MIC (Ogataea angusta [14]) of over 40 µg/mL and an MIC (Saccharomyces cerevisiae [15]) of over 40 µg/mL. It also gave an MIC (Kluyveromyces lactis [16]) of over 40 µg/mL, an MIC (Ogataea angusta [17]) of over 40 µg/mL and an MIC (Ogataea angusta [18]) of over 40 µg/mL. The MIC (Saccharomyces cerevisiae [19]) was over 40 µg/mL, the MIC (Ogataea angusta [20]) was over 40 µg/mL and the MIC (Saccharomyces cerevisiae [21]) was over 40 µg/mL. For the same molecule, the MIC (Ogataea angusta [22]) was over 40 µg/mL, the MIC (Saccharomyces cerevisiae [23]) was over 40 µg/mL and the MIC (Saccharomyces cerevisiae [24]) was over 40 µg/mL. It also gave an MIC (Ogataea angusta [25]) of over 40 µg/mL, an MIC (Ogataea angusta [26]) of over 40 µg/mL and an MIC (Ogataea angusta [27]) of over 40 µg/mL. For the same molecule, the MIC (Saccharomyces cerevisiae [28]) was over 40 µg/mL.
With `O=C(/C=C/c1cccc(O)c1)c1ccccc1` [3-HYDROXY CHALCONE] the MIC (Ogataea angusta [1]) was 20 µg/mL (≈ 89.2 µM), the MIC (Ogataea angusta [2]) was 25 µg/mL (≈ 111 µM) and the MIC (Saccharomyces cerevisiae [29]) was 25 µg/mL (≈ 111 µM). The MIC (Ogataea angusta [3]) was 20 µg/mL (≈ 89.2 µM), the MIC (Ogataea angusta [30]) was 35 µg/mL (≈ 156 µM) and the MIC (Ogataea angusta [4]) was 20 µg/mL (≈ 89.2 µM). The MIC (Saccharomyces cerevisiae [5]) was 25 µg/mL (≈ 111 µM), the MIC (Saccharomyces cerevisiae [6]) was 25 µg/mL (≈ 111 µM) and the MIC (Kluyveromyces lactis [7]) was under 20 µg/mL. For the same molecule, the MIC (Kluyveromyces lactis [8]) was under 20 µg/mL, the MIC (Ogataea angusta [9]) was 30 µg/mL (≈ 134 µM) and the MIC (Ogataea angusta [10]) was 35 µg/mL (≈ 156 µM). For the same molecule, the MIC (Ogataea angusta [11]) was 25 µg/mL (≈ 111 µM), the MIC (Saccharomyces cerevisiae [12]) was 30 µg/mL (≈ 134 µM) and the MIC (Saccharomyces cerevisiae [13]) was 25 µg/mL (≈ 111 µM). For the same molecule, the MIC (Ogataea angusta [14]) was 25 µg/mL (≈ 111 µM), the MIC (Saccharomyces cerevisiae [15]) was 25 µg/mL (≈ 111 µM) and the MIC (Saccharomyces cerevisiae [31]) was 25 µg/mL (≈ 111 µM). It also gave an MIC (Kluyveromyces lactis [16]) of under 20 µg/mL, an MIC (Ogataea angusta [17]) of 25 µg/mL (≈ 111 µM) and an MIC (Ogataea angusta [18]) of 35 µg/mL (≈ 156 µM). The MIC (Saccharomyces cerevisiae [19]) was 25 µg/mL (≈ 111 µM), the MIC (Ogataea angusta [20]) was 25 µg/mL (≈ 111 µM) and the MIC (Saccharomyces cerevisiae [32]) was 25 µg/mL (≈ 111 µM). It also gave an MIC (Saccharomyces cerevisiae [21]) of 25 µg/mL (≈ 111 µM), an MIC (Ogataea angusta [22]) of 25 µg/mL (≈ 111 µM) and an MIC (Saccharomyces cerevisiae [23]) of 20 µg/mL (≈ 89.2 µM). The MIC (Ogataea angusta [33]) was under 20 µg/mL, the MIC (Saccharomyces cerevisiae [24]) was 25 µg/mL (≈ 111 µM) and the MIC (Ogataea angusta [25]) was 20 µg/mL (≈ 89.2 µM). The MIC (Ogataea angusta [26]) was 25 µg/mL (≈ 111 µM), the MIC (Ogataea angusta [27]) was 25 µg/mL (≈ 111 µM) and the MIC (Saccharomyces cerevisiae [28]) was 25 µg/mL (≈ 111 µM).
